Laboratory results taken from ChEMBL document CHEMBL2146476, “Discovery of selective glucocorticoid receptor modulator MK-5932” (Bioorg Med Chem, 2011).
Calls of active or inactive are those of the source. The calls are words filed in the database; no cut-off is given here.

Tests used:
Glucocorticoid receptor = target: T1, Glucocorticoid receptor (Homo sapiens, UniProt P04150); test: Displacement of [3H]-dexamethasone from human full length GR expressed in insect Sf21 cells
T1 sequence (P04150 whole entry): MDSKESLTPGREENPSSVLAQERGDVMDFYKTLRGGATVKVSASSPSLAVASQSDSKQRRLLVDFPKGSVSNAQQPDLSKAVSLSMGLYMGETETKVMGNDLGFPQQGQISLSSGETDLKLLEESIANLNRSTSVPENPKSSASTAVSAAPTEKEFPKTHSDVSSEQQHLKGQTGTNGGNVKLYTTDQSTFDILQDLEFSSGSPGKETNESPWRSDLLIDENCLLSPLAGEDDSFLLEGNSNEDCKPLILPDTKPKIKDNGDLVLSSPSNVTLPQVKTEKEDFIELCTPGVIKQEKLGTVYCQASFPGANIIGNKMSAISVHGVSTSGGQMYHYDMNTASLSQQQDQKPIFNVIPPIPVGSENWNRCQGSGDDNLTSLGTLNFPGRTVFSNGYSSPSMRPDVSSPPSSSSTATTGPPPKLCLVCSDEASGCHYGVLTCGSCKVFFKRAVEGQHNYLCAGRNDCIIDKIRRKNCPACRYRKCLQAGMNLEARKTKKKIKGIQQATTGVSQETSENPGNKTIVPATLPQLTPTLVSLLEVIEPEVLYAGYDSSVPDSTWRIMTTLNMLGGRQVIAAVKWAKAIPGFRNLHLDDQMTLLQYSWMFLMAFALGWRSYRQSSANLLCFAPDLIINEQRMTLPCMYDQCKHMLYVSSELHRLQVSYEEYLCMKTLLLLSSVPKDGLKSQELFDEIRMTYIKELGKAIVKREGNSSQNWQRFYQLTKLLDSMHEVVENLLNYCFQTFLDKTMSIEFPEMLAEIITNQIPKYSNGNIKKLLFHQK
Method in brief: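 Human full-length GR expressed in insect cells, incubated with compound and 3H-dexamethasone overnight at 4 °C. Bound radioactivity quantified after filtration capture. Nonspecific binding defined with excess unlabelled dexamethasone. Mean of at least two runs.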

[1] = target: T2, Glucocorticoid receptor (Homo sapiens) (UniProt P04150); test: Transactivation activity at GR-mediated modulation of MMTV promoter activity in human HeLa cells transfected with luciferase gene linked to MMTV promoter after 16 hrs by luciferase reporter gene assay relative to dexamethasone; assay type: cell-based
T2 sequence (whole entry): T1 sequence (P04150 whole entry)
Method in brief: (§1)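 HeLa or A549 cells transiently transfected with a luciferase reporter under the MMTV promoter (two GREs), in 10% charcoal-stripped FBS. Compound exposure 16 h, then luciferase measured. Activity expressed as percent of the span between DMSO and dexamethasone controls. Mean of at least three runs.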

[2] = target: T2, Glucocorticoid receptor (Homo sapiens); test: Transrepression activity at glucocorticoid receptor in human LPS and TPA-stimulated U937 cells assessed as effect on glucocorticoid-induced TNFalpha repression by beta lactamase reporter gene assay relative to dexamethasone; assay type: cell-based; conditions: U-937
Method in brief: (§2)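 U937 cells stably carrying a β-lactamase reporter driven by the human TNF-α promoter (-1083 to +182), in 5% charcoal-stripped FBS. Stimulated with 1 µg/mL LPS plus 50 ng/mL TPA, compound exposure 16 h. β-Lactamase read out. Activity expressed as percent of the span between DMSO and 100 nM dexamethasone controls. Mean of at least three runs.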

[3] = target: T2, Glucocorticoid receptor (Homo sapiens); test: Transactivation activity at GR-mediated modulation of MMTV promoter activity in human A549 cells transfected with luciferase gene linked to MMTV promoter after 16 hrs by luciferase reporter gene assay relative to dexamethasone; assay type: cell-based; method in brief: as §1
[4] = target: T2, Glucocorticoid receptor (Homo sapiens); test: Transactivation activity at GR-mediated modulation of MMTV promoter activity in human A549 cells transfected with luciferase gene linked to MMTV promoter after 16 hrs by luciferase reporter gene assay; assay type: cell-based; method in brief: as §1
[5] = target: T2, Glucocorticoid receptor (Homo sapiens); test: Transrepression activity at glucocorticoid receptor in human LPS and TPA-stimulated U937 cells assessed as effect on glucocorticoid-induced TNFalpha repression by beta lactamase reporter gene assay; assay type: cell-based; conditions: U-937; method in brief: as §2
[6] = target: T2, Glucocorticoid receptor (Homo sapiens); test: Transactivation activity at GR-mediated modulation of MMTV promoter activity in human HeLa cells transfected with luciferase gene linked to MMTV promoter after 16 hrs by luciferase reporter gene assay; assay type: cell-based; method in brief: as §1
Rattus norvegicus [7] = test: Toxicity in oxazolone-induced Sprague-Dawley rat chronic dermatitis model assessed as increase in plasma insulin level at 0.5 to 5 mg/kg, po qd administered after 7 days of oxazolone sensitization measured after 4 to 5 hrs last post treatment on day 14; assay type: organism-based; set-up: route oral; conditions: in vivo
Method in brief: (§3)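 Intact 6-month-old female Sprague-Dawley rats sensitized with oxazolone on ventral abdomen on Day 0. One randomly selected ear challenged with oxazolone on Days 7 and 9, other ear given vehicle. Daily oral dosing for 7 d from Day 7, with 6-methylprednisolone or DEX as positive controls. Blood taken ~4-5 h after last dose for plasma insulin. Inflammation read as inter-ear thickness difference.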

Rattus norvegicus [8] = test: Antiinflammatory activity in oxazolone-induced Sprague-Dawley rat chronic dermatitis model at 0.5 to 5 mg/kg, po qd administered after 7 days of oxazolone sensitization measured after 4 to 5 hrs last post treatment on day 14; assay type: functional, organism-based; method in brief: as §3
[9] = Drug uptake in oxazolone-induced Sprague-Dawley rat chronic dermatitis model at 20 mg/kg, po; assay type: ADME, organism-based; set-up: dose 20 mg/kg, route oral; conditions: in vivo, read-out: Drug uptake
Method in brief: (§4)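 Exposure measured in female Sprague-Dawley rats in the oxazolone chronic dermatitis model: sensitization Day 0, ear challenge Days 7 and 9, daily oral dosing for 7 d from Day 7. Exposure expressed as µM h. Blood collected ~4-5 h after last dose.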

Rattus norvegicus [10] = test: Drug metabolism in oxazolone-induced Sprague-Dawley rat chronic dermatitis model assessed as 2-{2-[(4aS,5R)-1-(4-fluorophenyl)-5-hydroxy-4amethyl- 1,4,4a,5,6,7-hexahydrocyclopenta[f]indazol-5-yl]ethyl}benzamide level at 20 mg/kg, po; assay type: ADME, organism-based; set-up: dose 20 mg/kg, route oral; conditions: in vivo
[11] = Drug uptake in oxazolone-induced Sprague-Dawley rat chronic dermatitis model at 5 mg/kg, po; assay type: ADME, organism-based; set-up: dose 5 mg/kg, route oral; conditions: in vivo, read-out: Drug uptake; method in brief: as §4
[12] = Drug uptake in oxazolone-induced Sprague-Dawley rat chronic dermatitis model at 25 mg/kg, po; assay type: ADME, organism-based; set-up: dose 25 mg/kg, route oral; conditions: in vivo, read-out: Drug uptake; method in brief: as §4

| SMILES | Ki (Glucocorticoid receptor) | Emax [1] | Emax [2] | Emax [3] | IP [4] | IP [5] | IP [6] | Activity (Rattus norvegicus [7]) | Activity (Rattus norvegicus [8]) | AUC [9] | Drug metabolism (Rattus norvegicus [10]) | AUC [11] | AUC [12] |
| --- | --- | --- | --- | --- | --- | --- | --- | --- | --- | --- | --- | --- | --- |
| CNC(=O)c1cccc(CC[C@]2(O)CCC3=Cc4c(cnn4-c4ccc(F)cc4)C[C@@]32C)c1 | 15 nM | < 10% | < 10% | < 10% |  |  |  |  |  |  |  |  |  |
| C=C(C)CNC(=O)c1c(F)cccc1CC[C@]1(O)CCC2=Cc3c(cnn3-c3ccc(F)cc3)C[C@@]21C | < 1 nM | 16% | 67% | 24% | 95 nM | 119 nM | 132 nM |  |  |  |  |  |  |
| CC(C)NC(=O)c1ccccc1CC[C@]1(O)CCC2=Cc3c(cnn3-c3ccc(F)cc3)C[C@@]21C | 4 nM | 30% | 62% | 48% | 60 nM | 170 nM | 83 nM |  |  |  |  |  |  |
| C[C@]12Cc3cnn(-c4ccc(F)cc4)c3C=C1CC[C@@]2(O)CCc1cccc(F)c1C(=O)NC1(CO)CC1 | 3 nM | 79% | 96% | 104% | 23 nM | 24 nM | 35 nM |  |  |  |  |  |  |
| C[C@H]1C[C@@H]2[C@H]([C@@H](O)C[C@@]3(C)[C@H]2CC[C@]3(O)C(=O)CO)[C@@]2(C)C=CC(=O)C=C12 [METHYLPREDNISOLONE] |  |  |  |  |  |  |  | Toxic | Active |  |  |  |  |
| CCNC(=O)c1ccccc1CC[C@]1(O)CCC2=Cc3c(cnn3-c3ccc(F)cc3)C(O)[C@@]21C (stereo not given in full) | 40 nM | 6% | 34% | 20% | 1560 nM | 958 nM | 1320 nM |  |  |  |  |  |  |
| C[C@]12Cc3cnn(-c4ccc(F)cc4)c3C=C1[C@H](O)C[C@@]2(O)CCc1ccc(F)cc1C(N)=O | > 400 nM | < 5% | < 5% | < 5% |  |  |  |  |  |  |  |  |  |
| CCCNC(=O)c1ccccc1CC[C@]1(O)CCC2=Cc3c(cnn3-c3ccc(F)cc3)C[C@@]21C | 2 nM | 17% | 50% | 29% | 81 nM | 127 nM | 85 nM |  |  |  |  |  |  |
| CCNC(=O)c1ccccc1CC[C@]1(O)CCC2=Cc3c(cnn3-c3ccc(F)cc3)C[C@@]21C | 2 nM | 38% | 65% | 51% | 39 nM | 88 nM | 107 nM |  |  | 75 µM·h | 50 µM·h |  |  |
| C[C@]12Cc3cnn(-c4ccc(F)cc4)c3C=C1CC[C@@]2(O)CCc1cccc(F)c1C(N)=O | < 1 nM | 58% | 84% | 75% | 9 nM | 10 nM | 11 nM |  |  |  |  |  |  |
| C[C@]12Cc3cnn(-c4ccc(F)cc4)c3C=C1CC[C@@]2(O)CCc1ccccc1C(N)=O | 2 nM | 66% | 82% | 60% | 61 nM | 56 nM | 130 nM |  |  |  |  | 134 µM·h | 199 µM·h |
